Experimental findings from ChEMBL document CHEMBL1140136, “Structural modifications of N-(1,2,3,4-tetrahydronaphthalen-1-yl)-4-aryl-1-piperazinehexanamides: influence on lipophilicity and 5-HT7 receptor activity. Part III” (J Med Chem, 2008) are described below.

One data set addresses D(2) dopamine receptor (Homo sapiens, UniProt P14416). The data set can be described thus: Displacement of [3H]spiroperidol from human cloned dopamine D2L receptor expressed in rat C6 cells. Format: cell-based. (Displacement assays read how much labelled ligand stays bound in the presence of the test substance.)
For data set [1], the target named is T1, 5-hydroxytryptamine receptor 1A (Homo sapiens, UniProt P08908).
T1 sequence (P08908 whole entry): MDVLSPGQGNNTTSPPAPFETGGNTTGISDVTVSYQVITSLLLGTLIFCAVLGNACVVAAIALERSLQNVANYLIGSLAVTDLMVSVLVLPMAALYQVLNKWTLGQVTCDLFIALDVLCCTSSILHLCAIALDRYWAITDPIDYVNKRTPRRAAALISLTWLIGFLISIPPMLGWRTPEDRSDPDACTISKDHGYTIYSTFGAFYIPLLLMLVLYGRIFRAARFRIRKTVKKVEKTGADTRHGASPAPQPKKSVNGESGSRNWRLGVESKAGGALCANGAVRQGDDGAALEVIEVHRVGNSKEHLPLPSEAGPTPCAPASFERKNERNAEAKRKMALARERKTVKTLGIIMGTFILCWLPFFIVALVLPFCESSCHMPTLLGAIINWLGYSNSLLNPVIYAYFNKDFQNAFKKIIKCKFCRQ
The data set is described as follows: Displacement of [3H]8-OH-DPAT from human cloned 5HT1A receptor expressed in HEK293 cells. Format: cell-based. The gist of the method: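 Membranes (40 µg) from HEK-293 cells stably expressing human 5-HT1A, with 1.0 nM [3H]-8-OH-DPAT and compound (0.1 nM-10 µM). Incubated 120 min at 37 °C in 50 mM Tris-HCl pH 7.4, 5 mM MgSO4, then filtered. Nonspecific binding with 10 µM 5-HT. Ki by nonlinear fit and Cheng-Prusoff; three experiments in triplicate.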

Data set [2] is described as follows: Selectivity for rat cloned 5HT7 over human cloned dopamine D2.
Data set [3] concerns the target 5-hydroxytryptamine receptor 7 (Cavia porcellus) (UniProt P50407). The data set is described as follows: Agonist activity at 5HT7 receptor assessed as relaxation of substance P-induced Dunkin-Hartley guinea pig ileum contraction relative to 5-carboxamidotryptamine. Type of data set: functional, tissue-based. Details: scale not given: the % may be the effect or the level left. In outline:
(§1)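 Male Dunkin-Hartley guinea pigs (300-350 g); 3 cm proximal ileum segments were held under 1.0 g tension in Krebs-Henseleit at 37 °C, gassed with 95% O2/5% CO2. The bath contained 1 µM atropine, ketanserin and pyrilamine. Compound (0.001-10 µM) or the 5-CT reference was added 5 min before 100 nM substance P, giving noncumulative curves. Read-out was % reduction of contraction height; EC50 by nonlinear fitting.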

A short description of data set [4]: Selectivity for rat cloned 5HT7 over human cloned 5HT1A.
For data set [5], the target named is T2, 5-hydroxytryptamine receptor 7 (Cavia porcellus, UniProt P50407). The data set can be described thus: Agonist activity at 5HT7 receptor assessed as relaxation of substance P-induced Dunkin-Hartley guinea pig ileum contraction. Format: functional, tissue-based. The gist of the method: as §1
Data set [6] concerns the target 5-hydroxytryptamine receptor 7 (Rattus norvegicus, UniProt P32305). The data set can be described thus: Displacement of [3H]LSD from rat cloned 5HT7 receptor expressed in HEK293 cells. Type of data set: cell-based. The gist of the method: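 Rat recombinant 5-HT7 membranes (30 µg) from HEK-293 cells, with 2.5 nM [3H]-LSD and 6-9 compound concentrations. Incubated 60 min at 37 °C in 50 mM Tris, 10 mM MgCl2, 0.5 mM EDTA, pH 7.4, then filtered. Nonspecific binding with 10 µM 5-CT. Ki via Cheng-Prusoff; three experiments in triplicate.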

The target in data set [7] is T2, 5-hydroxytryptamine receptor 7. The data set can be described thus: Antagonist activity at 5HT7 receptor assessed as inhibition of N-(4-Cyanophenylmethyl)-4-(2-diphenyl)-1-piperazinehexanamide mediated relaxation of substance P-induced Dunkin-Hartley guinea pig ileum contraction. Type of data set: functional, tissue-based. As to conditions: read-out: pA2 (converted). In outline:
(§2)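 Male Dunkin-Hartley guinea pigs (300-350 g); whole proximal ileal segments (~3 cm) held under 1.0 g tension in Krebs-Henseleit, 95% O2/5% CO2, 37 °C. Bath contained 1 µM atropine, ketanserin and pyrilamine. Contraction evoked by 100 nM substance P; agonist added 5 min before; selective 5-HT7 antagonist at 0.1-3 µM; isometric tension relaxation, noncumulative curves.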

Data set [8] shares this target. The data set can be described thus: Antagonist activity at 5HT7 receptor assessed as inhibition of 2-[6-[4-(2-Diphenyl)-1-piperazinyl]-1-oxohexyl]-1,2,3,4-tetrahydroisoquinoline mediated relaxation of substance P-induced Dunkin-Hartley guinea pig ileum contraction. Format: functional, tissue-based. As to conditions: read-out: pA2 (converted). The gist of the method: as §2

Data set [9] has the same target. The data set can be described thus: Antagonist activity at 5HT7 receptor assessed as inhibition of 4-(2-Diphenyl)-N-(4-pyridinylmethyl)-1-piperazinehexanamide mediated relaxation of substance P-induced Dunkin-Hartley guinea pig ileum contraction. Format: functional, tissue-based. To be noted: read-out: pA2 (converted). In outline: as §2
Data set [10] concerns Mus musculus. The data set is described as follows: AUC in CD1 albino mouse brain at 10 mg/kg, ip. Format: ADME, organism-based. Details: dose 10 mg/kg, route intraperitoneal. To be noted: in vivo. In outline:
(§3)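 Male CD1 albino mice (25-30 g), 10 mg/kg i.p., 3 mice per time point. Brains were removed, blotted, frozen, homogenized in water (1 g/10 mL) and extracted twice with hexane/isoamyl alcohol. Parent and 1-arylpiperazine metabolite were measured by RP-HPLC-UV at 230 nm. LLOQ about 0.1 µg/g; no residual-blood correction. Cmax read directly, AUC by linear trapezoidal rule, t1/2 by noncompartmental analysis.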

Data set [11] can be described thus: Cmax in CD1 albino mouse brain at 10 mg/kg, ip after 60 mins. Details: dose 10 mg/kg, route intraperitoneal. Format: ADME, organism-based. The gist of the method:
as §3

Data set [12] in a line: Elimination half life in CD1 albino mouse brain at 10 mg/kg, ip. Format: ADME, organism-based. On the set-up: dose 10 mg/kg, route intraperitoneal. To be noted: read-out: beta t1/2. The gist of the method:
as §3

A short description of data set [13]: Cmax in CD1 albino mouse plasma at 10 mg/kg, ip after 30 mins. Type of data set: ADME, organism-based. Details: dose 10 mg/kg, route intraperitoneal. The gist of the method: (§4)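 Male CD1 mice (25-30 g) received 10 mg/kg ip, with 3 mice per time point. Heparinized trunk blood gave plasma; brain was homogenized in water (1 g/10 mL). Samples were extracted with hexane/isoamyl alcohol and assayed by RP-HPLC-UV at 230 nm with an internal standard. Quantification limits were 0.1 µg/mL plasma and 0.1 µg/g brain. Cmax and its time were read from the data.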

The nature of data set [14]: Elimination half life in CD1 albino mouse plasma at 10 mg/kg, ip. As to conditions: read-out: beta t1/2.
Data set [15] can be described thus: Cmax in CD1 albino mouse brain at 10 mg/kg, ip after 30 mins. Format: ADME, organism-based. Details: dose 10 mg/kg, route intraperitoneal. The gist of the method: as §4
For data set [16], the species on record is Mus musculus. The data set is described as follows: Ratio of plasma AUC to brain AUC in CD1 albino mouse. Format: ADME, organism-based. As to conditions: in vivo. The gist of the method:
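Male CD1 mice (25-30 g) were dosed at 10 mg/kg ip, 3 per time point. Trunk blood plasma and brain homogenate were extracted with hexane/isoamyl alcohol and analysed by RP-HPLC-UV at 230 nm. Quantification limit was ~0.1 µg/mL or µg/g. AUC was calculated by the linear trapezoidal rule, noncompartmental, extrapolated to infinity where possible.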

Data set [17] relates to Mus musculus. The data set is described as follows: Volume of distribution in CD1 albino mouse plasma at 10 mg/kg, ip. To be noted: in vivo.
Data set [18] can be described thus: Cmax in CD1 albino mouse brain at 10 mg/kg, ip after 120 mins. Type of data set: ADME, organism-based. On the set-up: dose 10 mg/kg, route intraperitoneal. In outline:
as §3

pEC50, pKi: −log10 of the molar value.

D(2) dopamine receptor, sequence (P14416 whole entry): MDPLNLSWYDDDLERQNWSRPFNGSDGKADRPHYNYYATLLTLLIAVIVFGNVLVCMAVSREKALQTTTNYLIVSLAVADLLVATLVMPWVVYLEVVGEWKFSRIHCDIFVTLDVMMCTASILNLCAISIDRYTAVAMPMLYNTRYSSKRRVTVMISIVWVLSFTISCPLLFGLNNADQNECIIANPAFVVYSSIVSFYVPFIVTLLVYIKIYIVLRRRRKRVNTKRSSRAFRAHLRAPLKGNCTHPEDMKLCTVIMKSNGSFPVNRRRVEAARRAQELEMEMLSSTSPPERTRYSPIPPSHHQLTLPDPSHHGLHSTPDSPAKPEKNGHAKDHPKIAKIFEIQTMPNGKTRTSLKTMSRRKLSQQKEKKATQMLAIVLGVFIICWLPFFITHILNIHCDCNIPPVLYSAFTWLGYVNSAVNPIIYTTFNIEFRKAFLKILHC
5-hydroxytryptamine receptor 7 (Rattus norvegicus, UniProt P32305), sequence (P32305 whole entry): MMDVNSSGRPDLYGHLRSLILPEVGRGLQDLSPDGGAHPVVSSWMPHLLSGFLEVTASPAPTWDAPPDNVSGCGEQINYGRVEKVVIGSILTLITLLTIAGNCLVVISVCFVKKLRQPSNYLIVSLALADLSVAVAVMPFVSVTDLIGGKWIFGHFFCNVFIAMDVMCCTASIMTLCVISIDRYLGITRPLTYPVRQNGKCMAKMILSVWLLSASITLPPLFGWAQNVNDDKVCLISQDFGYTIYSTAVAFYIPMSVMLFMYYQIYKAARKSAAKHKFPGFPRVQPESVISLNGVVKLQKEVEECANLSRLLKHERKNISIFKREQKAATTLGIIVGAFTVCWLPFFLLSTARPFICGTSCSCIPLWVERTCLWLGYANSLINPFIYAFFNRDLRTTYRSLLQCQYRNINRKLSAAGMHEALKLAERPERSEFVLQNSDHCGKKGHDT
T2 sequence (P50407 whole entry): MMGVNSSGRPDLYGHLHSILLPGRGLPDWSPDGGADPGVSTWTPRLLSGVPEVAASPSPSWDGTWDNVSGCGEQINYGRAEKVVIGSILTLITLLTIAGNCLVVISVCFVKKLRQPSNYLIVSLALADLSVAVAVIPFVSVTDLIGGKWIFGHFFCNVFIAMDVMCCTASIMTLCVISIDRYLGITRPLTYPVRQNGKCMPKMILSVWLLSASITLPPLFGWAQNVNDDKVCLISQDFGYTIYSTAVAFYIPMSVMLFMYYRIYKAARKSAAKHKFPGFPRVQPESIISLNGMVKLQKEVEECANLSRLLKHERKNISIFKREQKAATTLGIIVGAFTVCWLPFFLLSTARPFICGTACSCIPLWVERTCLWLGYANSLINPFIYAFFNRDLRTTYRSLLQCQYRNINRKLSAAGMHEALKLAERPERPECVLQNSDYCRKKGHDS
5-hydroxytryptamine receptor 7 (Cavia porcellus), sequence (P50407 whole entry): as above

A word on the pKi: it is the Ki on a negative log10 scale, so that one unit is a factor of ten. The pEC50 is the negative decadic logarithm of the EC50, by convention in mol/L. In the case of `O=C(CCCCCN1CCN(c2ccccc2-c2ccccc2)CC1)N1CCc2ccccc2C1`, the pKi at D(2) dopamine receptor is 6.44; in data set [1], 7.02; in data set [6], 8.42. For the same compound, the values for the Selectivity ratio in data set [2] and in data set [4] were 95 and 25, respectively. Also, in data set [3], the Activity came out at 89%. The pEC50 in data set [5] is 6.31.

As to `CC(C)c1ccccc1N1CCN(CCCCCC(=O)NCc2ccc(C#N)cc2)CC1`, the values for the negative logarithm of the Ki (pKi) (at D(2) dopamine receptor; in data set [1]; in data set [6]) were 7.70, 7.28 and 8.07, respectively.

As to `CC1CCN(CC[C@H]2CCCN2S(=O)(=O)c2cccc(O)c2)CC1`, the results for the Kb in data set [7], in data set [8] and in data set [9] were 20.4 nM, 15.8 nM and 11 nM, respectively.

With `CSc1ccccc1N1CCN(CCCCCC(=O)NCc2ccncc2)CC1`, the values for the pKi (at D(2) dopamine receptor; in [1]; in data set [6]) were 7.19, 8.09 and 7.46, respectively.

Turning to `O=C(CCCCCN1CCN(c2ccccc2-c2ccccc2)CC1)NCc1ccncc1`, the values for the pKi (on D(2) dopamine receptor; in [1]; in data set [6]) were 6.73, 7.15 and 9.01, respectively. Further, the figures for the Selectivity ratio in data set [2] and in [4] were 95 and 25, respectively. The Activity in data set [3] is 87%. For the same compound, the negative-log EC50 (pEC50) in data set [5] is 6.51.

In general, Cmax refers to the maximum level reached in the sampled fluid or tissue. `CSc1ccccc1N1CCNCC1` yielded an AUC in the data set with Mus musculus [10] of 85 µg/min/mL. For the same compound, in [11], the concentration peaked (Cmax) at 500 ng/g. Also, the half-life in data set [12] turned out to be 1 h.

With `O=C(CCCCCN1CCN(c2ccccc2-c2ccccc2)CC1)N1Cc2ccccc2C1`, the pKi on D(2) dopamine receptor was 7.03; in [1] it was 6.91; in data set [6], 8.08.

For `COc1ccccc1N1CCN(CCCCCC(=O)NCc2ccc(OS(C)(=O)=O)cc2)CC1`, the negative logarithm of the Ki (pKi) is 7.04 on D(2) dopamine receptor, 7.54 in data set [1] and 7.15 in data set [6].

Take `N#Cc1ccc(CNC(=O)CCCCCN2CCN(c3ccccc3-c3ccccc3)CC2)cc1`: the pKi on D(2) dopamine receptor was 6.85; in data set [6], 9.24. Also, the figures for the Cmax in data set [13] and in [15] were 760 ng/mL and 540 ng/g, respectively. The results for the half-life in data set [14] and in data set [12] were 1.08 h and 1.15 h, respectively. Moreover, the Activity in data set [3] was 82%. Also, the “Ratio AUC” value in the data set listed under Mus musculus [16] is recorded as 0.7. In addition, the Vd with Mus musculus [17] came out at 11 L/kg. The pEC50 in [5] is 6.22.

Turning to `CSc1ccccc1N1CCN(CCCCCC(=O)N2Cc3ccccc3C2)CC1`, the results for the pKi (on D(2) dopamine receptor; in [1]; in data set [6]) were 7.02, 8.97 and 7.38, respectively.

Turning to `CC(C)c1ccccc1N1CCN(CCCCCC(=O)NCc2ccc(OS(C)(=O)=O)cc2)CC1`, the pKi on D(2) dopamine receptor was 8.11; in data set [1] it was 7.24; in data set [6], 7.12.

With `CC(C)c1ccccc1N1CCN(CCCCCC(=O)N2Cc3ccccc3C2)CC1`, the pKi at D(2) dopamine receptor is 7.19; in [1], 7.66; in [6], 7.27.

Regarding `CSc1ccccc1N1CCN(CCCCCC(=O)NCc2ccc(C#N)cc2)CC1`, the pKi on D(2) dopamine receptor is 8.28; in [1], 7.03; in [6], 8.05.

`c1ccc(-c2ccccc2N2CCNCC2)cc1` had an AUC with Mus musculus [10] of 94 µg/min/mL. Besides, in data set [18], the Cmax was found to be 410 ng/g. In addition, in data set [12], the half-life is 1.45 h.
